Common to all, as to assay type: functional, cell-based
The subject of one assay is L1210. Put plainly: Cytostatic activity against mouse L1210 cells assessed as inhibition of cell proliferation after 48 hrs by coulter counting analysis. The gist of the method:
(§1)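 Anti-proliferative screen in murine leukemia L1210, human T-lymphocyte CEM and human cervix carcinoma HeLa cultures. The value reported is the IC50, the concentration that inhibits cell proliferation by 50%.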

Another assay relates to CCRF-CEM. Put plainly: Cytostatic activity against human CEM cells assessed as inhibition of cell proliferation after 72 hrs by coulter counting analysis. An outline of the steps: as §1
Another assay has as its system HeLa. Put plainly: Cytostatic activity against human HeLa cells assessed as inhibition of cell proliferation after 72 hrs by coulter counting analysis. The gist of the method: as §1
In another assay the test system is CAKI-1. Put plainly: Cytostatic activity against human Caki1 cells assessed as inhibition of cell proliferation after 96 hrs by coulter counting analysis. The settings on record: CAKI-1, 96 h. The gist of the method:
(§2)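 Anti-proliferative testing extended to human kidney Caki-1 and human liver Huh-7 tumour cells. The value reported is the IC50, the concentration that inhibits tumour cell growth by 50%.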

A further assay has as its system Huh-7. Put plainly: Cytostatic activity against human HuH7 cells assessed as inhibition of cell proliferation after 96 hrs by coulter counting analysis. The settings on record: Huh-7, 96 h. The gist of the method:
as §2

Here are results for five molecules from ChEMBL document CHEMBL3286189, “Discovery and SAR studies of a novel class of cytotoxic 1,4-disubstituted piperidines via Ugi reaction” (Eur J Med Chem, 2014).

Structures are written as SMILES.

With `CC(C)(C)OC(=O)N[C@@H](Cc1c[nH]c2ccccc12)C(=O)N(Cc1ccccc1)C1(C(=O)NCc2ccccc2)CCN(Cc2ccccc2)CC1`, the IC50 was 4.6 µM in the assay on L1210 (Mus musculus, L1210, 48 h); 5.9 µM with CCRF-CEM (Homo sapiens, CCRF-CEM, 72 h); 5.9 µM in the assay with HeLa (Homo sapiens, HeLa, 72 h); 14 µM with CAKI-1; 6.6 µM in the assay on Huh-7.
Regarding `CCC(C)N(C(=O)[C@H](CC(=O)OC)NC(=O)OCc1ccccc1)C1(C(=O)NCc2ccccc2)CCN(Cc2ccccc2)CC1` (stereo partly specified), the IC50 in the assay on L1210 (Mus musculus, L1210, 48 h) came to 5.3 µM; with CCRF-CEM (Homo sapiens, CCRF-CEM, 72 h), 4.5 µM; in the assay on HeLa (Homo sapiens, HeLa, 72 h), 4.3 µM; in the assay with CAKI-1, 8.7 µM; in the assay with Huh-7, 6.4 µM.
On to `C=CCOC(=O)N1CCC(C(=O)NCc2ccccc2)(N(Cc2ccccc2)C(=O)[C@H](Cc2ccccc2)NC(=O)OC(C)(C)C)CC1`, for which the IC50 in the assay with L1210 (Mus musculus, L1210, 48 h) was determined as 4.2 µM; in the assay with CCRF-CEM (Homo sapiens, CCRF-CEM, 72 h), 4.7 µM; in the assay on HeLa (Homo sapiens, HeLa, 72 h), 7 µM; with CAKI-1, 12 µM; with Huh-7, 8.1 µM.
As for `COC(=O)C[C@H](NC(=O)OC(C)(C)C)C(=O)N(Cc1ccccc1)C1(C(=O)NCc2ccccc2)CCN(Cc2ccccc2)C1` (single isomer, unassigned; diastereomer 2), the IC50 in the assay with L1210 (l1210) came out at 9 µM; with CCRF-CEM (ccrf-cem), 22 µM; in the assay with HeLa (Homo sapiens, HeLa, 72 h), 18 µM.
On to `COC(=O)C[C@H](NC(=O)OC(C)(C)C)C(=O)N(Cc1ccccc1)C1(C(=O)NCc2ccccc2)CCN(Cc2ccccc2)C1` (single isomer, unassigned; diastereomer-1), for which the IC50 with L1210 (Mus musculus, L1210, 48 h) amounted to 6.2 µM; in the assay with CCRF-CEM (Homo sapiens, CCRF-CEM, 72 h), 19 µM; in the assay with HeLa (hela), 16 µM.

As a reminder, the IC50 is the midpoint of a concentration-inhibition curve.
